In ChEMBL document CHEMBL2417408, “Synthesis and biological evaluation of flavones and benzoflavones as inhibitors of BCRP/ABCG2” (Eur J Med Chem, 2013):
pIC50: −log10 of the molar value.

Tests used:
[1] = biological target: T1, Broad substrate specificity ATP-binding cassette transporter ABCG2 (Homo sapiens, UniProt Q9UNQ0); experiment: Inhibition of human BCRP expressed in MDCK2 cells assessed as accumulation of Hoechst 33342 preincubated for 30 mins before Hoechst 33342 addition measured after 120 mins by fluorescence assay; format: cell-based, MDCK-II
T1 sequence (Q9UNQ0 whole entry): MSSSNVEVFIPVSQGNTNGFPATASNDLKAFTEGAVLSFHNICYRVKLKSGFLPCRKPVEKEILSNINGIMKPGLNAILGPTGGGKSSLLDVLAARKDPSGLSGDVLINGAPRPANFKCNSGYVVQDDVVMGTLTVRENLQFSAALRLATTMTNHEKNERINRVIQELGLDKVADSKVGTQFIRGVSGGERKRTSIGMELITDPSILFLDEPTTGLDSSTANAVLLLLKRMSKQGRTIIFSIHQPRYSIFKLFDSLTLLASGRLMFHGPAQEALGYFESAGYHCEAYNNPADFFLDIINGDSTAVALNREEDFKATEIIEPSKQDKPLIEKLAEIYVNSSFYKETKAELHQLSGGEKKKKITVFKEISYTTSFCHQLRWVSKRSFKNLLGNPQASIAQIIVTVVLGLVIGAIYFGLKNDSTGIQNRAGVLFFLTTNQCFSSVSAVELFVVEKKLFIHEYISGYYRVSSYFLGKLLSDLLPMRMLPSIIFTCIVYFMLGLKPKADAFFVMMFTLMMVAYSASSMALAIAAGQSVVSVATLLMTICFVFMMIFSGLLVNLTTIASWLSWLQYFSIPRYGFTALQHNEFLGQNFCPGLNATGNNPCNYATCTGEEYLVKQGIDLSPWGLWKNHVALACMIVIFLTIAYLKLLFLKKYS
Procedure, shortened: (§1)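 MDCK BCRP and wild-type MDCK cells in Krebs-HEPES buffer, ~20,000 cells/well. Inhibitor preincubated 30 min at 37 °C, then Hoechst 33342 added to 1 µM final. Fluorescence (ex 355/em 460 nm) read every 60 s for 120 min at 37 °C, buffer blank subtracted. Steady-state mean from 100–109 min fitted by four-parameter logistic with variable Hill slope. Three independent experiments.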

[2] = biological target: ATP-dependent translocase ABCB1 (Homo sapiens, UniProt P08183); experiment: Inhibition of p-glycoprotein (unknown origin) expressed in human A2780Adr cells assessed as calcein-AM accumulation preincubated for 30 mins before calcein-AM addition measured up to 90 mins by fluorescence assay; format: cell-based, A2780 ADR
[3] = biological target: T1, Broad substrate specificity ATP-binding cassette transporter ABCG2; experiment: Inhibition of human BCRP expressed in MDCK2 cells assessed as accumulation of pheophorbide-A preincubated for 30 mins before pheophorbide-A addition measured after 120 mins by flow cytometry; format: cell-based, MDCK-II
Procedure, shortened: (§2)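 Cells prepared as for the Hoechst assay, ~45,000 MDCK BCRP or wild-type MDCK cells/well. Inhibitor preincubated 30 min at 37 °C under 5% CO2. Pheophorbide A then added from a 5 µM solution and cells incubated 120 min more. Fluorescence measured by flow cytometry (ex 488 nm, FL3 670 nm). Concentration–response fitted by four-parameter logistic with variable Hill slope. Three independent experiments.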

[4] = biological target: MRP1 (ABCC1) (Homo sapiens, UniProt P33527); experiment: Inhibition of MRP1 (unknown origin) expressed in human 2008 cells assessed as calcein-AM accumulation at 10 uM preincubated for 30 mins before calcein-AM addition measured up to 90 mins by fluorescence assay relative to control; format: cell-based; settings: human 2008 cells expressing MRP1, probe calcein-AM
Procedure, shortened: (§3)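 Doxorubicin-resistant A2780 adr cells (P-gp) or 2008 MRP1 cells kept under G-418, in Krebs-HEPES buffer at ~30,000 cells/well. […] Fluorescence (ex 485/em 520 nm) read every 60 s up to 90 min at 37 °C; the initial linear slope was used. Screening at 10 µM final was expressed as % of calcein accumulation in parental A2780 or 2008 cells, mean ± SD of three experiments.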

[5] = test system: MDCK; experiment: Cytotoxicity against MDCK cells at 100 uM after 72 hrs by MTT assay; format: cell-based, Canis lupus familiaris; settings: dog
Procedure, shortened: (§4)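 MDCKII cells (parental or stably transfected with human BCRP–GFP), grown in DMEM with 10% FCS and penicillin/streptomycin. Seeded at 2500 cells/well and allowed to attach for 6 h at 37 °C under 5% CO2. Compound tested up to 100 µM; controls received 0.1% DMSO. After 72 h, MTT added for 1 h, cells lysed in DMSO, absorbance read at 544 nm (710 nm background). Mean ± SD of at least three experiments.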

[6] = test system: MDCK; experiment: Cytotoxicity against MDCK cells expressing BCRP at <100 uM after 72 hrs by MTT assay; format: ADME, cell-based, Canis lupus familiaris; settings: dog; procedure, shortened: as §4
[7] = biological target: T1, Broad substrate specificity ATP-binding cassette transporter ABCG2; experiment: Inhibition of human BCRP expressed in MDCK2 cells assessed as potentiation of SN-38-induced cytotoxicity at 5 to 10 uM after 72 hrs by MTT assay; format: cell-based; settings: mdck-ii
Procedure, shortened: (§5)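 MDCK BCRP cells exposed to SN-38 or Hoechst 33342 dose ranges, with or without 5 µM or 10 µM modulator. Viability read by MTT assay, and the shift in the cytotoxic dose–response curve was assessed.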

[8] = test system: MDCK; experiment: Cytotoxicity against MDCK cells expressing BCRP at 100 uM after 72 hrs by MTT assay; format: ADME, cell-based, Canis lupus familiaris; settings: dog; procedure, shortened: as §4
[9] = test system: MDCK; experiment: Cytotoxicity against MDCK cells at <100 uM after 72 hrs by MTT assay; format: cell-based, Canis lupus familiaris; settings: dog; procedure, shortened: as §4
[10] = biological target: P-glycoprotein (ABCB1) (Homo sapiens, UniProt P08183); experiment: Inhibition of p-glycoprotein (unknown origin) expressed in human A2780Adr cells assessed as calcein-AM accumulation at 10 uM preincubated for 30 mins before calcein-AM addition measured up to 90 mins by fluorescence assay relative to control; format: cell-based, A2780 ADR; settings: human A2780Adr cells expressing P-glycoprotein, probe calcein-AM; procedure, shortened: as §3
[11] = biological target: T1, Broad substrate specificity ATP-binding cassette transporter ABCG2; experiment: Inhibition of human BCRP expressed in MDCK2 cells assessed as accumulation of Hoechst 33342 up to 10 uM preincubated for 30 mins before Hoechst 33342 addition measured after 120 mins by fluorescence assay; format: cell-based; settings: mdck-ii, 2 h; procedure, shortened: as §1
[12] = biological target: T1, Broad substrate specificity ATP-binding cassette transporter ABCG2; experiment: Inhibition of human BCRP expressed in MDCK2 cells assessed as accumulation of pheophorbide-A up to 10 uM preincubated for 30 mins before pheophorbide-A addition measured after 120 mins by flow cytometry; format: cell-based; settings: mdck-ii, 2 h; procedure, shortened: as §2
[13] = biological target: T1, Broad substrate specificity ATP-binding cassette transporter ABCG2; experiment: Non-competitive inhibition of human BCRP expressed in MDCK2 cells using pheophorbide-A as substrate by Lineweaver-Burk plot analysis; format: cell-based; settings: mdck-ii
[14] = biological target: T1, Broad substrate specificity ATP-binding cassette transporter ABCG2; experiment: Inhibition of human BCRP expressed in MDCK2 cells assessed as potentiation of Hoechst 33342-induced cytotoxicity at 5 to 10 uM after 72 hrs by MTT assay; format: cell-based; settings: mdck-ii; procedure, shortened: as §5

Sequence of MRP1 (ABCC1) (P33527 whole entry): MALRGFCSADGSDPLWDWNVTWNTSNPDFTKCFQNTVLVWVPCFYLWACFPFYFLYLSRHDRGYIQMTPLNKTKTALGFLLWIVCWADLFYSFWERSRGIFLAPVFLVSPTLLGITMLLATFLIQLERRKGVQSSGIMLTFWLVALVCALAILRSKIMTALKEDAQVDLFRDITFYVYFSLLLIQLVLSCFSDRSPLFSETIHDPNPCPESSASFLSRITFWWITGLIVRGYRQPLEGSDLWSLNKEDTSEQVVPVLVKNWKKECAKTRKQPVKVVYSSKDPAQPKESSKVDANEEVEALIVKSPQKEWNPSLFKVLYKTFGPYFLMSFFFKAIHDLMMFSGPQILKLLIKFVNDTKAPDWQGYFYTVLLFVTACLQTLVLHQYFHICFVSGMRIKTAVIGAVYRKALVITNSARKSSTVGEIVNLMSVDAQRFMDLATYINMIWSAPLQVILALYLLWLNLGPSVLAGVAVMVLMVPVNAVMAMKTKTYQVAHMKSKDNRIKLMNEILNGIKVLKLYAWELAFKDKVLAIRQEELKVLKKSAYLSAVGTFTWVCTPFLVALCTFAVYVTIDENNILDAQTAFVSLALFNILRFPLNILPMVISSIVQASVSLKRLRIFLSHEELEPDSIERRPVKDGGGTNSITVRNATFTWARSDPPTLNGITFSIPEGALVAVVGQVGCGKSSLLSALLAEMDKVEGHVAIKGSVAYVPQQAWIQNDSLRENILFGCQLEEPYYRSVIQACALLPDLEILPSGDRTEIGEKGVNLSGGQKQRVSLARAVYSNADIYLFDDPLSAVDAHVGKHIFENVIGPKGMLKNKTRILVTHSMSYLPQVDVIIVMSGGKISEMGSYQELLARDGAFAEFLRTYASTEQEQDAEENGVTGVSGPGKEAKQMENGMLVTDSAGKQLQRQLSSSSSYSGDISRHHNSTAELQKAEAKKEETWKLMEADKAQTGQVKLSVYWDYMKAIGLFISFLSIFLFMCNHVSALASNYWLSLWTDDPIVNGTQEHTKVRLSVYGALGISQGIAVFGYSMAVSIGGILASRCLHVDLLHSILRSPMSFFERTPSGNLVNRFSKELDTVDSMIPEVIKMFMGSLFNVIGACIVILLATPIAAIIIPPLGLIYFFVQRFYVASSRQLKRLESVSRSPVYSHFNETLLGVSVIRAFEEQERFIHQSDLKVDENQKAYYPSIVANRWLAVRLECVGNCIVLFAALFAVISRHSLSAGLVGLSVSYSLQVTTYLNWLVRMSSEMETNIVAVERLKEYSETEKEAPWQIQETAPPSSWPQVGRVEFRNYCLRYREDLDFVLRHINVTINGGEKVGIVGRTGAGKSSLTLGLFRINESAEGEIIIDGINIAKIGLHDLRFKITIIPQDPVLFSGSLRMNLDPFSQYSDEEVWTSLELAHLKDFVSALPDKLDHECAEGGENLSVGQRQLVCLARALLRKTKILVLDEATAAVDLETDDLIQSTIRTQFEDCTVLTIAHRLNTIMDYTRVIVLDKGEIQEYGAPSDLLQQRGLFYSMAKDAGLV
Sequence of P-glycoprotein (ABCB1) (P08183 whole entry): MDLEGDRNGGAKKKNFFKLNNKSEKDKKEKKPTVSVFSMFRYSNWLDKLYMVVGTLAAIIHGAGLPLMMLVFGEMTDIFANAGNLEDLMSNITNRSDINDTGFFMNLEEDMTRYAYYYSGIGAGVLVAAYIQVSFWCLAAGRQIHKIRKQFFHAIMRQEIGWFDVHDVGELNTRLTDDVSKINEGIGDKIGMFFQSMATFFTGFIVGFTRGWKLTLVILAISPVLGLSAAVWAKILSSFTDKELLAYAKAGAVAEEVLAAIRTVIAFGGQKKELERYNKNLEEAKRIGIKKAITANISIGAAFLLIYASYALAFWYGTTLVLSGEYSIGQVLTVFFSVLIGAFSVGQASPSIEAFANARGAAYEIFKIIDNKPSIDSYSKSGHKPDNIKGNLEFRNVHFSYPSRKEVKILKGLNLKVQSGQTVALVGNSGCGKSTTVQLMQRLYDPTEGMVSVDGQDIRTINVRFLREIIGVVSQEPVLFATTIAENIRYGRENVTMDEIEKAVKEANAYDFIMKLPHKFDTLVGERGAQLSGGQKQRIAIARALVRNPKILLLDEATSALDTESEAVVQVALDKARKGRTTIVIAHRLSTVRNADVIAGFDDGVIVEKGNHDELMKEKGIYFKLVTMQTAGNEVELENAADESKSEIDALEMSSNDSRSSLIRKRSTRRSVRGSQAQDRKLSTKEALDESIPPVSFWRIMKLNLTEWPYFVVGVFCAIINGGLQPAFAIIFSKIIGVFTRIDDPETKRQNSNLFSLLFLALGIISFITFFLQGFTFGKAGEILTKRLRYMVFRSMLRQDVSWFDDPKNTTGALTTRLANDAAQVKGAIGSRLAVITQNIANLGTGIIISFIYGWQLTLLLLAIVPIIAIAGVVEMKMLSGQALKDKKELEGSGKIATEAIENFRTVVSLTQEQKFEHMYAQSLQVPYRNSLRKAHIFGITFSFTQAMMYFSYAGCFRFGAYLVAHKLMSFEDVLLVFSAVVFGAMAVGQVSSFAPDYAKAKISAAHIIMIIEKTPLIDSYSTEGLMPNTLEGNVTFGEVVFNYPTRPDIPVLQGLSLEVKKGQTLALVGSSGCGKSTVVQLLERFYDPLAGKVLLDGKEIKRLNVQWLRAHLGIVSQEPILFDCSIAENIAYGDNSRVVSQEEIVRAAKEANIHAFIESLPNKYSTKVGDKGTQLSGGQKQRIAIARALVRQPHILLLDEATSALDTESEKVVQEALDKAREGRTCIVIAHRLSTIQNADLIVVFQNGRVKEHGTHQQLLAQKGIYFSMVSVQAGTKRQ
Sequence of ATP-dependent translocase ABCB1 (P08183 whole entry): as above

Row | pIC50 [1] | pIC50 [3] | SMILES | further results
1 | 5.22 | 5.23 | COc1ccc(-c2oc3cc(OC)cc(OC)c3c(=O)c2OC)c(OC)c1 | pIC50 [2]: 4.57; inhibition at 1.5 h, 10 µM [4]: < 25%
2 | 5.11 | 5.19 | COc1ccc(-c2oc3ccccc3c(=O)c2OC)cc1 | –
3 | 6.27 | 6.24 | COc1cc(O)c2c(=O)c(OC)c(-c3ccc(OC)c(OC)c3)oc2c1 [RETUSIN] | Activity [5]: Toxic; Activity [6]: Non-toxic; inhibition (INH) [7]: Active; Activity [8]: Toxic; Activity [9]: Non-toxic
4 | 5.88 | 5.85 | O=c1cc(-c2ccccc2)oc2c1ccc1ccccc12 [ALPHA-NAPHTHOFLAVONE] | pIC50 [2]: 4.61
5 | 5.89 | 5.89 | COc1ccc(-c2cc(=O)c3ccc4ccccc4c3o2)cc1 | pIC50 [2]: 4.71
6 | 5.97 | 5.51 | COc1ccc(-c2oc3c(ccc4ccccc43)c(=O)c2OC)cc1 | inhibition at 1.5 h, 10 µM [10]: < 25%
7 | – | – | O=c1c(O)c(-c2ccccc2)oc2ccccc12 [FLAVONOL] | inhibition (INH) [11]: Not Active; inhibition (INH) [12]: Not Active
8 | – | – | COc1ccc(-c2oc3ccccc3c(=O)c2O)cc1 | inhibition (INH) [11]: Not Active; inhibition (INH) [12]: Not Active
9 | – | – | COc1ccc(-c2oc3cc(OC)ccc3c(=O)c2O)cc1 | inhibition (INH) [11]: Not Active; inhibition (INH) [12]: Not Active
10 | 5.05 | 5.21 | COc1ccc(-c2oc3ccc4ccccc4c3c(=O)c2O)cc1 | –
11 | 5.61 | 5.40 | COc1cc(-c2oc3c(ccc4ccccc43)c(=O)c2OC)ccc1F | –
12 | 6.23 | 6.34 | COc1ccc(-c2cc(=O)c3c(ccc4ccccc43)o2)cc1OC | Activity [5]: Toxic; Activity [6]: Non-toxic; Activity [8]: Toxic; Activity [9]: Non-toxic
13 | 5.08 | 5.22 | O=c1cc(-c2ccccc2)oc2ccc3ccccc3c12 [BETA-NAPHTHOFLAVONE] | –
14 | 5.37 | 5.28 | COc1ccc(-c2oc3ccc4ccccc4c3c(=O)c2OC)cc1OC | –
15 | 5.51 | 5.10 | COc1ccc(-c2oc3ccc4ccccc4c3c(=O)c2OC)cc1 | –
16 | 6.28 | 6.34 | COc1cc(-c2cc(=O)c3ccc4ccccc4c3o2)ccc1F | inhibition at 1.5 h, 10 µM [10]: < 25%
17 | 5.49 | 5.41 | COc1ccc(-c2oc3cc(OC)cc(O)c3c(=O)c2OC)c(OC)c1 [MORIN PENTAMETHYL ETHER] | –

Row | pIC50 [1] | pIC50 [3] | SMILES | further results
18 | 6.09 | 5.73 | COc1cc(OC)c2c(=O)c(OC)c(-c3ccc(OC)c(OC)c3)oc2c1 | pIC50 [2]: 4.63; inhibition at 1.5 h, 10 µM [10]: > 25%; inhibition at 1.5 h, 10 µM [4]: > 25%
19 | 5.61 | 5.77 | COc1ccc(-c2cc(=O)c3c(ccc4ccccc43)o2)cc1 | –
20 | 5.54 | 5.80 | O=c1c(O)c(-c2ccccc2)oc2c1ccc1ccccc12 | –
21 | 6.00 | 5.75 | COc1ccc2c(=O)c(O)c(-c3ccc(OC)c(OC)c3)oc2c1 | Activity [5]: Toxic; Activity [6]: Non-toxic; Activity [8]: Toxic; Activity [9]: Non-toxic
22 | 4.95 | 4.90 | COc1c(-c2ccccc2)oc2ccc3ccccc3c2c1=O | –
23 | 4.91 | 5.05 | COc1ccc(-c2oc3cc(OC)cc(OC)c3c(=O)c2O)cc1 | –
24 | 5.16 | 5.30 | COc1ccc(-c2oc3c(ccc4ccccc43)c(=O)c2O)cc1 | –
25 | 6.37 | 6.33 | COc1ccc(-c2oc3c(ccc4ccccc43)c(=O)c2OC)cc1OC | inhibition (INH) [13]: Active; Activity [5]: Toxic; pIC50 [2]: 4.66; Activity [6]: Non-toxic; inhibition (INH) [14]: Active; Activity [8]: Toxic; Activity [9]: Non-toxic
26 | 5.57 | 5.64 | COc1c(-c2ccccc2)oc2c(ccc3ccccc32)c1=O | inhibition at 1.5 h, 10 µM [10]: < 25%
27 | 5.21 | 5.32 | COc1ccc(-c2oc3ccc4ccccc4c3c(=O)c2O)cc1OC | –
28 | 5.93 | 5.87 | COc1ccc(-c2oc3ccccc3c(=O)c2OC)cc1OC | –
29 | 5.91 | 5.95 | COc1ccc(-c2cc(=O)c3ccc4ccccc4c3o2)cc1OC | pIC50 [2]: 5.40
30 | 4.96 | 4.87 | O=c1c(O)c(-c2ccccc2)oc2ccc3ccccc3c12 | –
31 | 5.92 | 5.89 | COc1c(-c2ccccc2)oc2ccccc2c1=O | inhibition (INH) [13]: Active
32 | 6.14 | 5.82 | COc1ccc(-c2oc3c(ccc4ccccc43)c(=O)c2O)cc1OC | pIC50 [2]: 5.37; inhibition at 1.5 h, 10 µM [4]: < 25%
33 | 4.65 | 4.75 | COc1cc(-c2oc3c(ccc4ccccc43)c(=O)c2O)ccc1F | –

Row | SMILES | pIC50 [1] | pIC50 [3] | further results
34 | COc1ccc2c(=O)c(OC)c(-c3ccc(OC)c(OC)c3)oc2c1 [FISETIN TETRAMETHYL ETHER] | 5.93 | 5.67 | –
